Blank lines part the entries; values can stand above or below the compound they belong to. The source made the active and inactive calls. The rule behind the calls is not given here.
Tests used:
MDCK [1] = assay: Cytotoxicity against MDCK cells expressing carbonic anhydrase 9 assessed as reduction in cell viability at 50 nM pretreated for 72 hrs followed by 72 hrs incubation under normoxic condition by Alamar blue assay; type: functional, cell-based; conditions: Canis lupus familiaris
Outline: (§1)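 ATR inhibitor without irradiation: MDCK CAIX+ or scrambled-control CAIX− cells were preconditioned 24 h at ≤0.02% O2 (anoxia) or 21% O2. Compound was added in 0.5% DMSO for 72 h, then washed off. Cells regrew 72 h under normoxia, followed by 2 h alamarBlue conversion. Viability is relative to control.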

MDCK [2] = assay: Cytotoxicity against carbonic anhydrase 9 knockdown MDCK cells assessed as reduction in cell viability at 50 nM after 72 hrs under anoxic condition by Alamar blue assay; type: cell-based, Canis lupus familiaris; conditions: dog, 0.05 µM; outline: as §1
MDCK [3] = assay: Cytotoxicity against MDCK cells expressing carbonic anhydrase 9 assessed as reduction in cell viability at 50 nM pretreated for 1 hr followed by 2 Gy irradiation under normoxic condition by Alamar blue assay; type: functional, cell-based; conditions: Canis lupus familiaris
Outline: (§2)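 ATR inhibitor plus radiation: MDCK CAIX+/CAIX− cells were preconditioned 24 h under normoxia (21% O2) or anoxia (≤0.02% O2). Compound in 0.5% DMSO was added 1 h before X-irradiation, 2 Gy normoxic or 4 Gy anoxic. Total compound exposure was 72 h, then washout and 72 h normoxic regrowth. Readout was 2 h alamarBlue conversion, as relative viability.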

Carbonic anhydrase 1 = Carbonic anhydrase 1 (Homo sapiens, UniProt P00915); assay: Binding affinity to recombinant human carbonic anhydrase 1 after 15 mins by stopped-flow CO2 hydration assay
Sequence of Carbonic anhydrase 1 (P00915 whole entry): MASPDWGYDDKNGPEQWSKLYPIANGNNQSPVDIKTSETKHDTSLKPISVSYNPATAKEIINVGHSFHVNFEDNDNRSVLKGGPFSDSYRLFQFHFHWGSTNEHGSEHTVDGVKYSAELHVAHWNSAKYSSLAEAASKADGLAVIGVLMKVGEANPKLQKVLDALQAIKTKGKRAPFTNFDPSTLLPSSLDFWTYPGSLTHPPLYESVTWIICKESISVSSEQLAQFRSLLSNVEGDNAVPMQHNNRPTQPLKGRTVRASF

Carbonic anhydrase 9 = Carbonic anhydrase 9 (Homo sapiens, UniProt Q16790); assay: Binding affinity to recombinant human carbonic anhydrase 9 after 15 mins by stopped-flow CO2 hydration assay
Carbonic anhydrase 2 = Carbonic anhydrase 2 (Homo sapiens, UniProt P00918); assay: Binding affinity to recombinant human carbonic anhydrase 2 after 15 mins by stopped-flow CO2 hydration assay
MDCK [4] = assay: Cytotoxicity against MDCK cells expressing carbonic anhydrase 9 assessed as reduction in cell viability at 50 nM after 72 hrs under anoxic condition by Alamar blue assay; type: functional, cell-based; conditions: Canis lupus familiaris; outline: as §1
MDCK [5] = assay: Cytotoxicity against carbonic anhydrase 9 knockdown MDCK cells assessed as reduction in cell viability at 50 nM pretreated for 72 hrs followed by 72 hrs incubation under normoxic condition by Alamar blue assay; type: cell-based, Canis lupus familiaris; conditions: dog, 0.05 µM; outline: as §1
MDCK [6] = assay: Cytotoxicity against carbonic anhydrase 9 knockdown MDCK cells assessed as reduction in cell viability at 50 nM pretreated for 1 hr followed by 2 Gy irradiation under normoxic condition by Alamar blue assay; type: cell-based, Canis lupus familiaris; conditions: dog, 0.05 µM; outline: as §2
MDCK [7] = assay: Cytotoxicity against MDCK cells expressing carbonic anhydrase 9 assessed as reduction in cell viability at 50 nM pretreated for 1 hr followed by 4 Gy irradiation under anoxic condition by Alamar blue assay; type: functional, cell-based; conditions: Canis lupus familiaris; outline: as §2
Carbonic anhydrase 12 = Carbonic anhydrase 12 (Homo sapiens, UniProt O43570); assay: Binding affinity to recombinant human carbonic anhydrase 12 after 15 mins by stopped-flow CO2 hydration assay
Sequence of Carbonic anhydrase 12 (O43570 whole entry): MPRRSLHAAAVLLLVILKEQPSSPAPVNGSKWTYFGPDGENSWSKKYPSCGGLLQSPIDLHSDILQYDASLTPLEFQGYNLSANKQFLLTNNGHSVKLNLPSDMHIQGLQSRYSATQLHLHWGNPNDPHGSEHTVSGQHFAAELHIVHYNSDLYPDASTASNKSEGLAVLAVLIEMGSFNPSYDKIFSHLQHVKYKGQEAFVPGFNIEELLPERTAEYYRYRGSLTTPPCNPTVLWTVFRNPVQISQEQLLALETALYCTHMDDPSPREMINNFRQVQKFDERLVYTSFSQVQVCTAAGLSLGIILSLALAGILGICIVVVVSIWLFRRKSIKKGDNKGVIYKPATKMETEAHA

MDCK [8] = assay: Cytotoxicity against carbonic anhydrase 9 knockdown MDCK cells assessed as reduction in cell viability at 50 nM pretreated for 1 hr followed by 4 Gy irradiation under anoxic condition by Alamar blue assay; type: cell-based, Canis lupus familiaris; conditions: dog, 0.05 µM; outline: as §2
HCT-116 [9] = assay: Effect on mitochondrial respiration in carbonic anhydrase 9 knockdown human HCT116 cells assessed as reduction in oxygen consumption rate at 2 mM […]; type: cell-based; conditions: hct-116, 2000 µM
HCT-116 [10] = assay: Effect on mitochondrial respiration in human HCT116 cells expressing carbonic anhydrase 9 assessed as reduction in oxygen consumption rate at 2 mM […]; type: functional, cell-based
MDCK [11] = assay: Cytotoxicity against MDCK cells expressing carbonic anhydrase 9 assessed as reduction in cell viability at 500 nM pretreated for 1 hr followed by 2 Gy irradiation under normoxic condition by Alamar blue assay; type: functional, cell-based; conditions: Canis lupus familiaris
Outline: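 MDCK CAIX+ cells (human CAIX transfected) under normoxia (21% O2, 5% CO2). ATR inhibitors in 0.5% DMSO added 1 h before X-irradiation with 2 Gy. Exposure 72 h total, medium replaced, then 72 h further growth. Viability by 2 h alamarBlue conversion in normoxia.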

MDCK [12] = assay: Cytotoxicity against MDCK cells expressing carbonic anhydrase 9 assessed as reduction in cell viability at 500 nM pretreated for 72 hrs followed by 72 hrs incubation under normoxic condition by Alamar blue assay; type: functional, cell-based; conditions: Canis lupus familiaris
Outline: (§3)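 MDCK cells transfected with human CAIX or scrambled vector, normoxia (21% O2, 5% CO2). ATR inhibitors in 0.5% DMSO for 72 h, medium replaced, cells grown a further 72 h. Viability from 2 h alamarBlue conversion in normoxia.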

MDCK [13] = assay: Cytotoxicity against MDCK cells expressing carbonic anhydrase 9 assessed as reduction in cell viability at 500 nM pretreated for 1 hr followed by 4 Gy irradiation under anoxic condition by Alamar blue assay; type: functional, cell-based; conditions: Canis lupus familiaris
Outline: (§4)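 MDCK cells with or without CAIX, pre-exposed 24 h to anoxia (≤0.02% O2, 5% CO2, balance N2) in pre-equilibrated DMEM. ATR inhibitors in 0.5% DMSO added 1 h before 4 Gy X-irradiation. Exposure 72 h total, medium replaced, then 72 h normoxic regrowth. Viability by 2 h alamarBlue in normoxia.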

MDCK [14] = assay: Cytotoxicity against carbonic anhydrase 9 knockdown MDCK cells assessed as reduction in cell viability at 500 nM pretreated for 72 hrs followed by 72 hrs incubation under normoxic condition by Alamar blue assay; type: cell-based, Canis lupus familiaris; conditions: dog, 0.5 µM; outline: as §3
MDCK [15] = assay: Cytotoxicity against MDCK cells expressing carbonic anhydrase 9 assessed as reduction in cell viability at 500 nM after 72 hrs under anoxic condition by Alamar blue assay; type: functional, cell-based; conditions: Canis lupus familiaris
Outline: (§5)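 MDCK CAIX+ or CAIX− cells, 24 h anoxic preincubation (≤0.02% O2, 5% CO2) in pre-equilibrated DMEM. ATR inhibitors (0.5% DMSO) applied for 72 h without irradiation, then washed off, and 72 h normoxic regrowth. Readout by 2 h alamarBlue conversion under normoxia.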

MDCK [16] = assay: Cytotoxicity against carbonic anhydrase 9 knockdown MDCK cells assessed as reduction in cell viability at 500 nM pretreated for 1 hr followed by 4 Gy irradiation under anoxic condition by Alamar blue assay; type: cell-based, Canis lupus familiaris; conditions: dog, 0.5 µM; outline: as §4
MDCK [17] = assay: Cytotoxicity against carbonic anhydrase 9 knockdown MDCK cells assessed as reduction in cell viability at 500 nM after 72 hrs under anoxic condition by Alamar blue assay; type: cell-based, Canis lupus familiaris; conditions: dog, 0.5 µM; outline: as §5
MDCK [18] = assay: Cytotoxicity against carbonic anhydrase 9 knockdown MDCK cells assessed as reduction in cell viability at 500 nM pretreated for 1 hr followed by 2 Gy irradiation under normoxic condition by Alamar blue assay; type: cell-based, Canis lupus familiaris; conditions: dog, 0.5 µM; outline: as §2
MDCK [19] = assay: Cytotoxicity against carbonic anhydrase 9 knockdown MDCK cells assessed as reduction in cell viability after 72 hrs under hypoxic condition by Alamar blue assay; type: cell-based; conditions: Canis lupus familiaris
[20] = Cytotoxicity against carbonic anhydrase 9 knockdown MDCK cells assessed as surviving fraction incubated for 24 hrs measured after 7 days under normoxic condition by methylene blue staining based clonogenic survival assay; type: cell-based, Canis lupus familiaris; conditions: dog, read-out: Survival
Outline: (§6)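 Confluent, high-density MDCK CAIX+/CAIX− cells, to allow CAIX-dependent medium acidification. Drug or vehicle (0.5% DMSO) for 24 h under normoxia (21% O2) or hypoxia (0.2% O2). Cells then trypsinised and reseeded in triplicate at known numbers, grown 7 days. Colonies fixed and stained with 0.4% methylene blue in 70% ethanol. Surviving fraction normalised to vehicle. Three independent biological repeats.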

MDCK [21] = assay: Cytotoxicity against MDCK cells expressing carbonic anhydrase 9 assessed as reduction in cell viability after 72 hrs under hypoxic condition by Alamar blue assay; type: functional, cell-based; conditions: Canis lupus familiaris
MDCK [22] = assay: Cytotoxicity against MDCK cells expressing carbonic anhydrase 9 assessed as surviving fraction incubated for 24 hrs measured after 7 days under hypoxic condition by methylene blue staining based clonogenic survival assay; type: functional, Canis lupus familiaris; outline: as §6
MDCK [23] = assay: Cytotoxicity against MDCK cells expressing carbonic anhydrase 9 assessed as reduction in cell viability after 72 hrs under normoxic condition by Alamar blue assay; type: functional, cell-based; conditions: Canis lupus familiaris
MDCK [24] = assay: Cytotoxicity against carbonic anhydrase 9 knockdown MDCK cells assessed as reduction in cell viability after 72 hrs under normoxic condition by Alamar blue assay; type: cell-based; conditions: Canis lupus familiaris
HCT-116 [25] = assay: Effect on mitochondrial respiration in carbonic anhydrase 9 knockdown human HCT116 cells assessed as reduction in oxygen consumption rate at 0.5 mM after 24 hrs under hypoxic condition […]; type: ADME, cell-based; conditions: hct-116, 24 h, 500 µM
Outline: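 HCT116 cells with constitutive CAIX knockdown or scrambled control were seeded at 1.5×10^4 cells/well and kept 18 h at 0.2% O2. Medium was then switched to DMEM with 25 mM glucose, 4 mM glutamine and 1 mM pyruvate, 60 min before assay, in a CO2-free incubator at 37 °C. Seahorse XF96 oxygen consumption rate was read at baseline and after injection of drug or PBS vehicle. Values were normalized to BCA protein.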

Ki (Carbonic anhydrase 1): > 50 µM
Ki (Carbonic anhydrase 9): > 50 µM
Ki (Carbonic anhydrase 2): > 50 µM
Ki (Carbonic anhydrase 12): > 50 µM
Compound: CNCc1ccc(-c2cc(-c3nc(-c4ccc(S(=O)(=O)C(C)C)cc4)cnc3N)on2)cc1 [BERZOSERTIB]
Activity (MDCK [1]): Active
Activity (MDCK [2]): Toxic
Activity (MDCK [3]): Active
Activity (MDCK [4]): Active
Activity (MDCK [5]): Toxic
Activity (MDCK [6]): Non-Toxic
Activity (MDCK [7]): Active
Activity (MDCK [8]): Non-Toxic

Ki (Carbonic anhydrase 9): 0.0202 µM
Compound: Cl.N=C(N)NC(=N)NCCc1ccc(S(N)(=O)=O)cc1
Activity (HCT-116 [9]): Non-Toxic
Activity (HCT-116 [10]): inactive

Ki (Carbonic anhydrase 1): > 50 µM
Ki (Carbonic anhydrase 9): > 50 µM
Ki (Carbonic anhydrase 2): > 50 µM
Ki (Carbonic anhydrase 12): > 50 µM
Compound: CS(=O)(=O)c1ccc(-c2cnc(NS(N)(=O)=O)c(C(=O)Nc3ccccc3)n2)cc1
Activity (MDCK [11]): Active
Activity (MDCK [12]): Active
Activity (MDCK [13]): Active
Activity (MDCK [14]): Toxic
Activity (MDCK [15]): Active
Activity (MDCK [16]): Non-Toxic
Activity (MDCK [17]): Toxic
Activity (MDCK [18]): Non-Toxic

Compound: Cn1nnc2c(C(=O)NOS(N)(=O)=O)ncn2c1=O
IC50 (MDCK [19]): 1000 µM
viability at 24 h [20]: 46.1%
Ki (Carbonic anhydrase 1): > 50 µM
IC50 (MDCK [21]): > 1000 µM
Ki (Carbonic anhydrase 9): > 50 µM
Ki (Carbonic anhydrase 2): > 50 µM
Survival (MDCK [22]): 26.1%
IC50 (MDCK [23]): > 1000 µM
IC50 (MDCK [24]): 719 µM
Ki (Carbonic anhydrase 12): > 50 µM

Ki (Carbonic anhydrase 1): > 50 µM
Ki (Carbonic anhydrase 9): > 50 µM
Ki (Carbonic anhydrase 2): > 50 µM
Ki (Carbonic anhydrase 12): > 50 µM
Compound: [H]/N=C(/N)N/C(=N/[H])NCCc1ccccc1 [PHENFORMIN]
Activity (HCT-116 [25]): Toxic

Reference: ChEMBL document CHEMBL3992493, “New approach of delivering cytotoxic drugs towards CAIX expressing cells: A concept of dual-target drugs” (Eur J Med Chem, 2017)
